From ChEMBL document CHEMBL4765445, “Structure-activity relationship study of novel quinazoline-based 1,6-naphthyridinones as MET inhibitors with potent antitumor efficacy” (Eur J Med Chem, 2020)

Legend:
[1] = Cmax in rat at 5 mg/kg, iv; assay type: ADME, organism-based; design: route intravenous, dose 5 mg/kg; details: in vivo
In short: (§1)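 Rat pharmacokinetics used 10 mg/kg p.o. and 5 mg/kg i.v. with vehicle 70% PEG400-30% water. Plasma concentration–time curves gave Cmax, Tmax, T1/2, AUC0-∞, CL, Vz and oral bioavailability F. Values are the average of three animals.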

[2] = Oral bioavailability in rat at 10 mg/kg; assay type: ADME, organism-based; details: in vivo; in short: as §1
[3] = molecular target: T1, Hepatocyte growth factor receptor (Homo sapiens, UniProt P08581); assay: Inhibition of MET in human MKN-45 cells assessed as reduction in HGF-mediated autophosphorylation; assay type: cell-based
T1 sequence (P08581 whole entry): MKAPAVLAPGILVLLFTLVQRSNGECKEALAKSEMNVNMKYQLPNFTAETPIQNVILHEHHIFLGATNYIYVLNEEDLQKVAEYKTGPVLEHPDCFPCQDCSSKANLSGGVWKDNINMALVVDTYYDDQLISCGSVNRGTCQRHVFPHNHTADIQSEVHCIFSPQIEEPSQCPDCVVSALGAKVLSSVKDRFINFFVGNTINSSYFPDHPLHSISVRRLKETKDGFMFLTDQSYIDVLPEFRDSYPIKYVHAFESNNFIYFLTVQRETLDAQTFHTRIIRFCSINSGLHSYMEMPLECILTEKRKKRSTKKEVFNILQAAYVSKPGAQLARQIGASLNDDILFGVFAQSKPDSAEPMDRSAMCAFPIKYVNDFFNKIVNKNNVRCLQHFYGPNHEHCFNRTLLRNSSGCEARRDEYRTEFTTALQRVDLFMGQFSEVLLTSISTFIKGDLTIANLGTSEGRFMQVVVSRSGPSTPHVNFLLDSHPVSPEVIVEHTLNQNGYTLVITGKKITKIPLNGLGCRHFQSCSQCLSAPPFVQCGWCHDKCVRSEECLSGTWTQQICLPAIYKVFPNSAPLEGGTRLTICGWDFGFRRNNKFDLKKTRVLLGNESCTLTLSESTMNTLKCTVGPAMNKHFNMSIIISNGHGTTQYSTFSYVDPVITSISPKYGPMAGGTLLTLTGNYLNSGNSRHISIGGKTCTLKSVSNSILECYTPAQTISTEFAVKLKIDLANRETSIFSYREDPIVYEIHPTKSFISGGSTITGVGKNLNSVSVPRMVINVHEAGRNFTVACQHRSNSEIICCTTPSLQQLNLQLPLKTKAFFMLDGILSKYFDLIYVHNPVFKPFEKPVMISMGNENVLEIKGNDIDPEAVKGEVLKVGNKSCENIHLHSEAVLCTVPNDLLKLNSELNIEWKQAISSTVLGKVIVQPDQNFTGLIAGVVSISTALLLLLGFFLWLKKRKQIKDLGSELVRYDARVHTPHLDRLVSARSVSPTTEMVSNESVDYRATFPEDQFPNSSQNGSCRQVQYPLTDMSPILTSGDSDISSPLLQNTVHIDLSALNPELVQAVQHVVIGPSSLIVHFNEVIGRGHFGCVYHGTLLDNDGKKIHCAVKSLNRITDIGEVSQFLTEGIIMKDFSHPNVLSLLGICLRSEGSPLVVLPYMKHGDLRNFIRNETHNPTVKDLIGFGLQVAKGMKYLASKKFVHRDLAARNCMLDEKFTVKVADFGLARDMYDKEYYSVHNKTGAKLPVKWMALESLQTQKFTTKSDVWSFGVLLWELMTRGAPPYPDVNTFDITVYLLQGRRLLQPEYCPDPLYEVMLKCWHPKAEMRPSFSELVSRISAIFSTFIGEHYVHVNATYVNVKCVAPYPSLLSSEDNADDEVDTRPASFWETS

[4] = Half life in human liver microsomes; assay type: ADME, Microsome
[5] = Clearance in rat at 5 mg/kg, iv; assay type: ADME, organism-based; details: in vivo; in short: as §1
[6] = AUC (0 to infinity) in rat at 10 mg/kg, po; assay type: ADME, organism-based; design: time infinity, route oral, dose 10 mg/kg; details: in vivo
[7] = molecular target: Vascular endothelial growth factor receptor 2 (Homo sapiens, UniProt P35968); assay: Inhibition of recombinant VEGFR2 kinase domain (unknown origin)
Chain of Vascular endothelial growth factor receptor 2 (P35968 whole entry, the tested form may be a part): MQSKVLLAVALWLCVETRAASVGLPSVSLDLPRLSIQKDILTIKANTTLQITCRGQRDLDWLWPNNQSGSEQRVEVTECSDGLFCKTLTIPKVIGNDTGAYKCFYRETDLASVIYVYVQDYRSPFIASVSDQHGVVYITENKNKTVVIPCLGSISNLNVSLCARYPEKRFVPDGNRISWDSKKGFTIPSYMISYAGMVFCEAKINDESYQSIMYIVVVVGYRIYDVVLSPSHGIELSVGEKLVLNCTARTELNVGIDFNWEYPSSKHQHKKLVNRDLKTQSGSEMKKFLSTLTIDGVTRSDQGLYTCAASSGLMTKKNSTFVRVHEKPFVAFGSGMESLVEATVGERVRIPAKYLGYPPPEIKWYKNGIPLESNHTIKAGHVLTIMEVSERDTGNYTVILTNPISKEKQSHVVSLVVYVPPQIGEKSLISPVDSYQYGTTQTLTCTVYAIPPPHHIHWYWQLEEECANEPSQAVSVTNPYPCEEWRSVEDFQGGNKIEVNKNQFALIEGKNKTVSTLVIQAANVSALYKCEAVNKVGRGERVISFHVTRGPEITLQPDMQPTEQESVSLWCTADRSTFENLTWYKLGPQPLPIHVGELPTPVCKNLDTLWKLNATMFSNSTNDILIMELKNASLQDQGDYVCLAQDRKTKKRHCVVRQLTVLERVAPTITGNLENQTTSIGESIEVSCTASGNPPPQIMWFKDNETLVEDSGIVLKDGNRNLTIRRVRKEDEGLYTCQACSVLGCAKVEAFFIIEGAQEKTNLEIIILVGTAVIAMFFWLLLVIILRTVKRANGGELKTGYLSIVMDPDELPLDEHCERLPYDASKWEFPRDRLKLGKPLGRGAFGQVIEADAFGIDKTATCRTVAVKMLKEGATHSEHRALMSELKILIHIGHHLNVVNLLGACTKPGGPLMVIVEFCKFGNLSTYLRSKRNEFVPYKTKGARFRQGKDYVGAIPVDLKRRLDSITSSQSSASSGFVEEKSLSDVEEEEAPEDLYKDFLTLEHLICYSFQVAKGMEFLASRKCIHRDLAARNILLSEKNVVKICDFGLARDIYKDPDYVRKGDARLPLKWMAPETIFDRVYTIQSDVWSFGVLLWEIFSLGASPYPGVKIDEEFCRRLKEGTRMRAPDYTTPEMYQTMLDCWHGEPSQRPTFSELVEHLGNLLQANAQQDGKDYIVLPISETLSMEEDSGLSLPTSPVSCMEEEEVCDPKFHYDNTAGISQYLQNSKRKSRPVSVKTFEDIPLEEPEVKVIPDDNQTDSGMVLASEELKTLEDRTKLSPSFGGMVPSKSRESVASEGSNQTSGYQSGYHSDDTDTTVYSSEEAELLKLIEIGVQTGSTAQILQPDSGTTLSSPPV
In short: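 In vitro kinase assay using purified recombinant VEGFR-2 kinase domain; IC50 determined.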

[8] = AUC (0 to infinity) in rat at 5 mg/kg, iv; assay type: ADME, organism-based; design: time infinity, route intravenous, dose 5 mg/kg; details: in vivo
[9] = AUC (0 to t) in nude mouse xenografted with human U-87 MG cells at 25 mg/kg, po administered once daily for 3 weeks; assay type: ADME, organism-based; design: time 3 weeks, dose 25 mg/kg; details: in vivo
[10] = Apparent volume of distribution in rat at 10 mg/kg, po; assay type: ADME, organism-based; details: in vivo; in short: as §1
[11] = molecular target: T2, Receptor-type tyrosine-protein kinase FLT3 (Homo sapiens, UniProt P36888); assay: Inhibition of FLT3 (unknown origin)
T2 sequence (P36888 whole entry): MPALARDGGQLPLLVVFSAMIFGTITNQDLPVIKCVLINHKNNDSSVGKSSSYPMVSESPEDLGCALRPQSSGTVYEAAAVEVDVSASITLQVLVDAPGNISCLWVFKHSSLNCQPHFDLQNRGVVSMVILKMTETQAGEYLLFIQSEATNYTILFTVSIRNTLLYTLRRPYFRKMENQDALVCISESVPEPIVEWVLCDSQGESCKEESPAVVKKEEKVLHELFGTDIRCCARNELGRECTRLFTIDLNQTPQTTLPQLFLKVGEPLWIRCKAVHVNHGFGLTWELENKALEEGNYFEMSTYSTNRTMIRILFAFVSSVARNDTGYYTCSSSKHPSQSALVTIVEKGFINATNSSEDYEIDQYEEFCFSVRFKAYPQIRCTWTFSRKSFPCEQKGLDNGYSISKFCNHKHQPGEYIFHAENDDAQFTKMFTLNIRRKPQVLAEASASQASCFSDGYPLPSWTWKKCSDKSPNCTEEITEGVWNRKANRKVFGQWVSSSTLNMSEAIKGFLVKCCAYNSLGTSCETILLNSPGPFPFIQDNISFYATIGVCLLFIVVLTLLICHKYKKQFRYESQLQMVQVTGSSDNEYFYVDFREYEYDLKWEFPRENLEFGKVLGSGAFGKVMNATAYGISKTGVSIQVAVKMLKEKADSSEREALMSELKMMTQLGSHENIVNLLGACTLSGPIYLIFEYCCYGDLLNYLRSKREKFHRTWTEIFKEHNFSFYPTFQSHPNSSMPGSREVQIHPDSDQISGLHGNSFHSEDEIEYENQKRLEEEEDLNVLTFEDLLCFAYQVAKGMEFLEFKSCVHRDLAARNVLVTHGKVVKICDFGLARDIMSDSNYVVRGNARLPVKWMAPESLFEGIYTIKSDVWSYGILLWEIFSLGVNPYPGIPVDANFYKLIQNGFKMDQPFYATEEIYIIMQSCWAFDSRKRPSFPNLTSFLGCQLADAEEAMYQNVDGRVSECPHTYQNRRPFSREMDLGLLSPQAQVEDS

U-87 MG [12] = assay: Antitumor activity against human U-87 MG cells xenografted in nude mouse assessed as tumor growth inhibition at 75 mg/kg, po administered once daily for 3 weeks relative to control; assay type: functional, U-87MG ATCC; details: 504 h, read-out: TGI
[13] = AUC (0 to t) in nude mouse xenografted with human U-87 MG cells at 75 mg/kg, po administered once daily for 3 weeks; assay type: ADME, organism-based; design: time 3 weeks, dose 75 mg/kg; details: in vivo
[14] = Cmax in rat at 10 mg/kg, po; assay type: ADME, organism-based; design: route oral, dose 10 mg/kg; details: in vivo; in short: as §1
[15] = Half life in rat at 10 mg/kg, po; assay type: ADME, organism-based; details: in vivo; in short: as §1
[16] = Clearance in rat at 10 mg/kg, po; assay type: ADME, organism-based; details: in vivo; in short: as §1
U-87 MG [17] = assay: Antitumor activity against human U-87 MG cells xenografted in po dosed nude mouse assessed as tumor growth inhibition administered once daily for 3 weeks; assay type: functional, U-87MG ATCC
[18] = molecular target: Platelet-derived growth factor receptor beta (Homo sapiens, UniProt P09619); assay: Inhibition of PDGFRbeta (unknown origin)
Chain of Platelet-derived growth factor receptor beta (P09619 whole entry): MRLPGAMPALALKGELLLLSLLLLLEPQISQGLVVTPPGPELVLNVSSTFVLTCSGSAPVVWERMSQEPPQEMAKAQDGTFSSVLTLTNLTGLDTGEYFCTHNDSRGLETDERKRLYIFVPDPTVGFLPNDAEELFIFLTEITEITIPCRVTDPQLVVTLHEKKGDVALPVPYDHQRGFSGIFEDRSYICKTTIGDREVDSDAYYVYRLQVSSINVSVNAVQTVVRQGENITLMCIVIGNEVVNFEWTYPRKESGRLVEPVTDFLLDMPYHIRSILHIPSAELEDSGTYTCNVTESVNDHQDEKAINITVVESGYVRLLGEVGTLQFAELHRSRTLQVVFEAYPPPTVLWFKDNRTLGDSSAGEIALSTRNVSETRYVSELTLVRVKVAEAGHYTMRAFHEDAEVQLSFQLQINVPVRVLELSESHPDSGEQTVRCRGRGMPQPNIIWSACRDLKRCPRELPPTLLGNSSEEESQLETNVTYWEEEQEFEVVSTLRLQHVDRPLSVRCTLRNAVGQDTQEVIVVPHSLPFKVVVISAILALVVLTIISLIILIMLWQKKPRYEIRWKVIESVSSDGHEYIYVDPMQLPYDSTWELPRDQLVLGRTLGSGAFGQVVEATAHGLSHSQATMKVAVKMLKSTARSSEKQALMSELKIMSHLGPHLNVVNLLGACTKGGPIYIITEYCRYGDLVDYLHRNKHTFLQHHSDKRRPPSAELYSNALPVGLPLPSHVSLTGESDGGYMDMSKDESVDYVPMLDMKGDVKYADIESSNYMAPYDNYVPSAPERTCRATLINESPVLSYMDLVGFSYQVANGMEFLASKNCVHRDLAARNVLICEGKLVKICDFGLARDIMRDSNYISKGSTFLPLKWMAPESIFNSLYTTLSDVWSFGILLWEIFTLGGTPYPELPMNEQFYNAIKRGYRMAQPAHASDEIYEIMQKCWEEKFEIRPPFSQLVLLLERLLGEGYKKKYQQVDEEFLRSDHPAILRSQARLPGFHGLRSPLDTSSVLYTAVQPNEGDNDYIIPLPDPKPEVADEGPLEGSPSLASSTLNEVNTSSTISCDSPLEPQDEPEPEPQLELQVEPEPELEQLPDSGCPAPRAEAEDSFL

[19] = Tmax in rat at 10 mg/kg, po; assay type: ADME, organism-based; details: in vivo; in short: as §1
U-87 MG [20] = assay: Antitumor activity against human U-87 MG cells xenografted in nude mouse assessed as tumor growth inhibition at 25 mg/kg, po administered once daily for 3 weeks; assay type: functional, U-87MG ATCC; details: 504 h, read-out: TGI
[21] = Cmax in nude mouse xenografted with human U-87 MG cells at 75 mg/kg, po administered once daily for 3 weeks; assay type: ADME, organism-based; design: route oral, time 3 weeks, dose 75 mg/kg; details: in vivo
In short: (§2)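 PK/PD sampling was done within the U-87 MG nude-mouse xenograft study. Compound was given p.o. once daily for 21 days in 70% PEG-400/H₂O. Cmax and AUC0-t were measured in plasma.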

[22] = molecular target: T1, Hepatocyte growth factor receptor; assay: Inhibition of recombinant MET kinase domain (unknown origin)
[23] = Cmax in nude mouse xenografted with human U-87 MG cells at 25 mg/kg, po administered once daily for 3 weeks; assay type: ADME, organism-based; design: route oral, dose 25 mg/kg, time 3 weeks; details: in vivo; in short: as §2
[24] = molecular target: Mast/stem cell growth factor receptor Kit (Homo sapiens, UniProt P10721); assay: Inhibition of c-KIT (unknown origin)
Chain of Mast/stem cell growth factor receptor Kit (P10721 whole entry): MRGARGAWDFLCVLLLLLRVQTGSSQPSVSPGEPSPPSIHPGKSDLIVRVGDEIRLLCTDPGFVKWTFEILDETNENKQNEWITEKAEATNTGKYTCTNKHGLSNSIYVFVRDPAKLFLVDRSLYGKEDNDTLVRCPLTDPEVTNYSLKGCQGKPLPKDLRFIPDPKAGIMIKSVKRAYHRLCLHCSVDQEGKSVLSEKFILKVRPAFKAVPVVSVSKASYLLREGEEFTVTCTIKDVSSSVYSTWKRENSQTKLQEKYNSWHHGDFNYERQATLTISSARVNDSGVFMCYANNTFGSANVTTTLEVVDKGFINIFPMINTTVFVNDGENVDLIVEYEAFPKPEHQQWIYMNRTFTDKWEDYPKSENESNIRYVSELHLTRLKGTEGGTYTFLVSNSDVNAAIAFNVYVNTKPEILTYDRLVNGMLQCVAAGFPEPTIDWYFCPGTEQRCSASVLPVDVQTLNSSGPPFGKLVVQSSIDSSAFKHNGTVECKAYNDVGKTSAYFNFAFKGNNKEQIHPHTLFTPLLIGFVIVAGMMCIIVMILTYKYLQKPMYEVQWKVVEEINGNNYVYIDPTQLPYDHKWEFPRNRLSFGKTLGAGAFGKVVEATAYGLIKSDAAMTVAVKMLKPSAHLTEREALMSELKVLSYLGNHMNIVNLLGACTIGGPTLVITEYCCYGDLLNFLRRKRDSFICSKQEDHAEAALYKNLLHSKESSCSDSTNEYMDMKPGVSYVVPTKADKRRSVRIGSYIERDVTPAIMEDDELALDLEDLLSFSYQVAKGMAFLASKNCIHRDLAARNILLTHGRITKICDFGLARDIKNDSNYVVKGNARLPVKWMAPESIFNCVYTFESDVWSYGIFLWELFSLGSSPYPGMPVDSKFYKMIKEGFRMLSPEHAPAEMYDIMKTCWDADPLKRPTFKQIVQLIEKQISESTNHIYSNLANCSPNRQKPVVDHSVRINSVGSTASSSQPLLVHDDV

[25] = Half life in rat at 5 mg/kg, iv; assay type: ADME, organism-based; details: in vivo; in short: as §1
[26] = Apparent volume of distribution in rat at 5 mg/kg, iv; assay type: ADME, organism-based; details: in vivo, read-out: Vz; in short: as §1
[27] = Tmax in rat at 5 mg/kg, iv; assay type: ADME, organism-based; details: in vivo; in short: as §1

In the case of `COc1cc2ncnc(Oc3ccc(Nc4nccc5[nH]cc(-c6ccc(F)cc6)c(=O)c45)cc3)c2cc1OC`, the Cmax [1] is reported as 44000 ng/mL, the bioavailability [2] is reported as 42% and the IC50 [3] is reported as 0.0865 µM. For the same compound, the half-life [4] was 10.4 h, the clearance [5] was 0.167 mL/min/kg and the AUC(0-inf) [6] was 427 µg·h/mL. For the same compound, the IC50 [7] was 0.111 µM, the AUC(0-inf) [8] was 510 µg·h/mL and the AUC(0-t) at 504 h [9] was 156 µg·h/mL. It also gave a Vz [10] of 0.4 L/kg, an IC50 [11] of 0.0169 µM and an inhibition in vivo at 75 mg/kg (U-87 MG [12]) of 81%. For the same compound, the AUC(0-t) at 504 h [13] was 279 µg·h/mL, the Cmax [14] was 25100 ng/mL and the half-life [15] was 12.5 h. For the same compound, the CL/F [16] was 0.333 mL/min/kg, the ED50 (U-87 MG [17]; 504 h) was 25 mg/kg and the TGI (U-87 MG [17]; U-87MG ATCC) was “Dose-dependent effect”. For the same compound, the IC50 [18] was greater than 2 µM, the Tmax [19] was 3.5 h and the inhibition in vivo at 25 mg/kg (U-87 MG [20]) was 51%. The Cmax [21] was 16000 ng/mL, the IC50 [22] was 0.009 µM and the Cmax [23] was 12100 ng/mL. For the same compound, the IC50 [24] was 0.0283 µM, the half-life [25] was 14 h and the Vd [26] was 0.2 L/kg. The Tmax [27] was 1.8 min.
